In brackets after ≈: the same amount, converted by molar mass. Activity calls are given as the source filed them. No cut-off for these calls is given here.
Experiments:
[1] = tested on: BC1; assay: (§1) Cytotoxicity against human BC1 cells; assay type: functional
[2] = tested on: KB-V; assay: (§2) Cytotoxicity against human multidrug resistant KB-V cells in presence of vinblastine; assay type: functional
[3] = tested on: KB-V; assay: (§3) Cytotoxicity against human multidrug resistant KB-V cells; assay type: functional
[4] = tested on: SK-N-SH; assay: Cytotoxicity against human SK-N-SH cells; assay type: functional; conditions: for EC50: read-out: ED50 (the source's name)
[5] = tested on: KB; assay: Cytotoxicity against human KB cells; assay type: functional; conditions: for EC50: read-out: ED50 (the source's name)
[6] = tested on: M109 (Mus musculus); assay: Cytotoxicity against mouse M109 cells; conditions: for EC50: read-out: ED50 (the source's name)
[7] = tested on: LNCaP; assay: Cytotoxicity against human LNCaP cells; assay type: functional; conditions: for EC50: read-out: ED50 (the source's name)
[8] = tested on: Lo1; assay: (§4) Cytotoxicity against human […] cells; assay type: functional
[9] = tested on: SW626; assay: Cytotoxicity against human SW626 cells; assay type: functional; conditions: for EC50: read-out: ED50 (the source's name)
[10] = tested on: Col2; assay: Cytotoxicity against human Col2 cells; assay type: functional; conditions: for EC50: read-out: ED50 (the source's name)
[11] = as §1; assay type: functional; conditions: read-out: ED50 (the source's name)
[12] = as §2; assay type: functional; conditions: KBV, read-out: ED50 (the source's name)
[13] = as §3; assay type: functional; conditions: KBV, read-out: ED50 (the source's name)
[14] = tested on: P388; assay: Antitumor activity against mouse P388 leukemia system at 72 mg/kg, ip relative to control; assay type: functional; conditions: route intraperitoneal
How it was run: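 Six female CDF1 mice per group received 10^6 P-388 cells i.p. in 0.5 mL RPMI medium. Starting one day later, test compound was given i.p. daily for 5 days, with doses of 8, 24 and 72 mg/kg/injection. Read-out was survival, reported as % T/C (median survival of treated over control ×100). T/C ≥125% was taken as significant.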

[15] = as §4; assay type: functional; conditions: read-out: ED50 (the source's name)

SMILES	Activity [1]	Activity [2]	Activity [3]	Activity [4]	Activity [5]	Activity [6]	Activity [7]	Activity [8]	Activity [9]	Activity [10]	EC50 [11]	EC50 [12]	EC50 [13]	EC50 [4]	EC50 [5]	EC50 [6]	EC50 [7]	EC50 [15]	EC50 [9]	EC50 [10]	also measured
CC(C)=CC[C@H]1C[C@H](O)c2ccccc2C1=O	inactive	inactive	inactive	inactive	inactive	inactive	inactive	inactive	inactive	inactive	–	–	–	–	–	–	–	–	–	–	–
CC(O)c1cc2c(o1)C(=O)c1ccccc1C2=O (stereo unspecified)	–	–	–	–	–	–	–	–	–	–	3.2 µg/mL (≈ 13.2 µM)	1.2 µg/mL	2 µg/mL (≈ 8.26 µM)	4 µg/mL (≈ 16.5 µM)	0.5 µg/mL (≈ 2.06 µM)	1.8 µg/mL (≈ 7.43 µM)	3.5 µg/mL (≈ 14.4 µM)	0.2 µg/mL (≈ 0.826 µM)	0.3 µg/mL (≈ 1.24 µM)	1.8 µg/mL (≈ 7.43 µM)	T/C [14]: 110%
C=C(C)C1CC2=C(O1)C(=O)c1ccccc1C2=O (stereo not drawn) [DEHYDROISO-ALPHA-LAPACHONE]	–	–	–	–	–	–	–	–	–	–	1 µg/mL (≈ 4.16 µM)	0.3 µg/mL	0.5 µg/mL (≈ 2.08 µM)	0.2 µg/mL (≈ 0.832 µM)	0.2 µg/mL (≈ 0.832 µM)	0.4 µg/mL (≈ 1.66 µM)	0.2 µg/mL (≈ 0.832 µM)	0.2 µg/mL (≈ 0.832 µM)	0.3 µg/mL (≈ 1.25 µM)	0.2 µg/mL (≈ 0.832 µM)	–
CC1(C)CCC2=C(O1)C(=O)c1ccccc1C2=O [ALPHA-LAPACHONE]	–	–	–	–	–	–	–	–	–	–	6.7 µg/mL (≈ 27.7 µM)	8.3 µg/mL	12.9 µg/mL (≈ 53.2 µM)	5.1 µg/mL (≈ 21.1 µM)	13 µg/mL (≈ 53.7 µM)	9 µg/mL (≈ 37.1 µM)	7.1 µg/mL (≈ 29.3 µM)	5.3 µg/mL (≈ 21.9 µM)	3 µg/mL (≈ 12.4 µM)	9.9 µg/mL (≈ 40.9 µM)	–
CC(C)=CC[C@@H]1C(=O)c2ccccc2[C@@H](O)[C@@H]1O	inactive	inactive	inactive	inactive	inactive	inactive	inactive	inactive	inactive	inactive	–	–	–	–	–	–	–	–	–	–	–
CC(C)=CC[C@H]1C(=O)c2ccccc2[C@@H](O)[C@@H]1O	inactive	inactive	inactive	inactive	inactive	inactive	inactive	inactive	inactive	inactive	–	–	–	–	–	–	–	–	–	–	–
CC(C)=CC[C@@H]1C[C@H](O)c2ccccc2C1=O	inactive	inactive	inactive	inactive	inactive	inactive	inactive	inactive	inactive	inactive	–	–	–	–	–	–	–	–	–	–	–
CC(C)(O)[C@H]1C[C@H]2C(=O)c3ccccc3[C@@H](O)[C@@H]2O1 (relative stereo)	inactive	inactive	inactive	inactive	inactive	inactive	inactive	inactive	inactive	inactive	–	–	–	–	–	–	–	–	–	–	–
CC(=O)c1cc2c(o1)C(=O)c1ccccc1C2=O [NAPABUCASIN]	–	–	–	–	–	–	–	–	–	–	0.4 µg/mL (≈ 1.67 µM)	0.9 µg/mL	0.9 µg/mL (≈ 3.75 µM)	0.8 µg/mL (≈ 3.33 µM)	0.2 µg/mL (≈ 0.833 µM)	0.9 µg/mL (≈ 3.75 µM)	0.2 µg/mL (≈ 0.833 µM)	0.3 µg/mL (≈ 1.25 µM)	0.2 µg/mL (≈ 0.833 µM)	0.4 µg/mL (≈ 1.67 µM)	–
